# Source: PubChem BioAssay
# Hits are enriched below; roughly 3.1% of the tested compounds scored in any of these assays.
# GalR3 antag: antagonists of human GalR3; O60755; actives 0.44% (n = 360,000); HEK293 GalR3-CNG cAMP membrane potential fluorescence; galR3 body fused to GalR1 C-terminus; inhibition, % at 3 µM;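 active = inhibition above the screen-wide average plus 3 SD, cut at about 13% in these data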;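 also: forskolin and galanin both at EC90 stimulate the cells; cAMP rise reported by CNG channel membrane potential dye signal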
# GPR7 antag: human neuropeptides B/W receptor 1 antagonism | GPR7-expressing cells, fluorescence antagonist assay | P48145 | actives 1.1% (n = 290,000) | inhibition, % at 4.4 µM; in the data active = inhibition above about 16%, passing the limit was not always enough;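 also: cells stimulated with the agonist NPW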
# Target sequence (P48145 whole entry, looked up): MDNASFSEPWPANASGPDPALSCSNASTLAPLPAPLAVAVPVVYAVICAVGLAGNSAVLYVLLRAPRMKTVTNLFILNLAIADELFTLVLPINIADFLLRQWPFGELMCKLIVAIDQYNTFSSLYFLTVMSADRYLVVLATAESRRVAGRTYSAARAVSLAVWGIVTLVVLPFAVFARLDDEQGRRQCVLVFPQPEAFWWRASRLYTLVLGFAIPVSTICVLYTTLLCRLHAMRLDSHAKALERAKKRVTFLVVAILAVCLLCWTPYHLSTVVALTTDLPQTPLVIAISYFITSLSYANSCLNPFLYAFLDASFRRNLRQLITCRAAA
# CHO parental Ca: counter-screen: ATP calcium response change in parental CHO cells; parental CHO-K1, ATP-induced calcium, Fluo-8 fluorescence; inhibition, % at 5.6 µM; actives 0.63% (n = 330,000);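 active = inhibition above that plate's mean sample inhibition plus 3 SD, cut at about 26% in these data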
#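 test system = CHO parental line | reagent = ATP stimulus | measured by = intracellular calcium via Fluo-8 no-wash fluorescent dye | control set = ATP and no-ATP DMSO wells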
# OX1R antag-1: antagonists of human orexin 1 receptor. actives 0.43% (n = 330,000). CHO/OX1R cells, Fluo-8 calcium fluorescence, orexin A. inhibition, % at 5 µM. O43613. AID 434989;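 active = inhibition above its plate's threshold, mean inhibition of all tested compounds on the plate plus 3 SD, cut at about 37% in these data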
# OX1R antag-2: OX1R (human) antagonism; O43613; OX1R-expressing cells, FRET antagonist read-out; inhibition, % at 6.6 µM; actives 1.8% (n = 330,000); AID 485270; in the data active = inhibition mostly above about 38%, no sharp cut-off; inactive = mostly below about 40%
# GPR7 antag conf: human GPR7 antagonism, confirmation assay | shares compounds with GPR7 antag | GPR7-expressing cells, calcium fluorescence antagonist mode | inhibition, % at 4.4 µM | actives 52% (n = 2,400) | AID 1952; in the data active = inhibition above about 24%;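 also: stimulated with the GPR7 agonist NPW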
# MCHR1 antagonist: MCHR1 (human) antagonism in GPR7 counter-screen; MCHR1-expressing cells, fluorescence antagonist assay; AID 2148; inhibition, % at 4.4 µM; shares compounds with GPR7 antag; actives 62% (n = 2,400); in the data active = inhibition above about 22%
# A number is an active result; n = inactive; x = not tested or not shown.
SMILES,GalR3 antag,GPR7 antag,CHO parental Ca,OX1R antag-1,OX1R antag-2,GPR7 antag conf,MCHR1 antagonist
COc1ccccc1C1CC(c2ccc(F)cc2)Nc2ncnn21 (stereo unspecified),n,n,n,n,n,x,x
CC1Cc2ccccc2N1C(=O)c1ccc(N2CCCC2)c([N+](=O)[O-])c1 (stereo unspecified),n,n,n,n,n,x,x
CC(C)(C)C1CCCCC1NC(=O)c1ccncc1 (stereo unspecified),n,n,x,x,x,x,x
C#CC1c2ccccc2CCN1CC=C (stereo unspecified),n,x,x,x,x,x,x
O=c1cc(-c2ccccc2)oc2cc(O)ccc12,n,x,x,x,x,x,x
Cc1c(/C=C/C(=O)c2ccc(O)cc2)cnn1C,n,n,n,n,n,x,x
CCOc1ccc(-n2c(-c3ccccc3)c[n+]3c2CCC3)cc1,n,n,n,n,n,x,x
O=S(=O)(c1cccc2nonc12)N1CCCCC1,n,n,n,n,n,x,x
Cc1ccc2c(c1)C(N1CCCC1=O)CC(c1ccco1)N2 (stereo unspecified),n,31,n,n,n,n,n
O=C(Nc1nc2c(F)cccc2s1)C1CC1,x,29,n,n,n,n,n
COCCOC(=O)c1[nH]c2c(c1C)C(=O)CC(c1ccco1)C2 (stereo unspecified),n,24,n,n,n,n,36
O=C(Nc1ccc(Br)cc1)Nc1ccccc1Cl,n,73,n,n,n,79,63
COc1ccc(NC(=O)CSCC(=O)N2CCN(c3cccc(C(F)(F)F)c3)CC2)cc1,n,x,n,n,n,x,x
COc1ccc(C(=O)NCc2nnc(SCC(=O)NCCc3ccccc3)o2)cc1,n,24,n,n,n,n,n
COc1cc2cc(C)c(Br)c(OC)c2cc1OC,n,x,x,x,x,x,x
C=CCN1CC(c2nc3ccccc3n2CCOc2ccccc2)CC1=O (stereo unspecified),n,33,n,n,n,n,n
COc1ccc(-n2c(C)cc(/C=C3\C(=N)N4N=C(CC(=O)N5CCOCC5)SC4=NC3=O)c2C)cc1,n,32.0,n,n,n,n,n
CCC(CC)C(=O)Nc1cccc(C(=O)Nc2nccs2)c1,n,n,n,n,n,x,x
CCCC(=O)Nc1nc2c(C)c(Cl)ccc2s1,n,n,n,n,n,x,x
c1coc(-c2nnc(SCc3cn4ccccc4n3)o2)c1,n,n,n,n,n,x,x
CN(C)c1ccc(NC(=O)Nc2ccc3snnc3c2)cc1,n,n,n,n,n,x,x
COc1ccccc1Cc1c(-c2ccc(Cl)cc2)nc2ccc(C)cn12,n,x,x,x,x,x,x
CCOc1ccc(-n2c(-c3ccc(Br)cc3)c[n+]3c2CCCCC3)cc1,18,29,n,n,n,39,36
CC(C)(CO)NCc1c(OCc2ccc(Cl)cc2)ccc2ccccc12,n,32,n,n,n,27,n
Cc1ccc(CN(Cc2cc3cccc(C)c3[nH]c2=O)C(=S)NCCCN(C)C)cc1,n,36,n,n,n,47,30
SMILES,GalR3 antag,GPR7 antag,CHO parental Ca,OX1R antag-1,OX1R antag-2,GPR7 antag conf,MCHR1 antagonist
O=C(O)Cc1csc(-c2ccccc2)n1,n,n,n,n,n,x,x
COc1ccc(CCNC(=O)CSCC(=O)Nc2cc(S(C)(=O)=O)ccc2Cl)cc1,n,x,n,n,n,x,x
CCc1ccc(Cn2nnc(C(=O)NCc3ccccc3OC)c2N)cc1,n,25,n,n,n,n,n
O=C(CCn1cnc2ccccc21)N=Nc1c(O)[nH]c2ccccc12,n,n,n,n,n,x,x
Cc1cc(C)nc(N/N=C/c2ccccc2Cl)n1,n,23,n,n,n,n,n
Cc1cc(/C=C2\SC(=S)NC2=O)c(C)n1-c1ccc(O)cc1,n,n,n,n,n,x,x
COc1ccccc1N(CC(=O)Nc1ccccc1C(F)(F)F)S(=O)(=O)c1cccs1,n,x,n,n,n,x,x
Cn1cccc1/C=N/NC(=O)c1cc2ccccc2cc1O,n,n,n,n,n,x,x
